{"source": "ChEMBL document CHEMBL1144435", "about": "“Effects of positional and geometrical isomerism on the biological activity of some novel oxazolidinones” (2005)", "key": {"Staphylococcus aureus [1]": {"tested_on": "Staphylococcus aureus", "assay": "In vitro minimum inhibitory concentration of compound against Methicillin-resistant Staphylococcus aureus ATCC 33591"}, "Enterococcus faecalis [2]": {"tested_on": "Enterococcus faecalis", "assay": "In vitro minimum inhibitory concentration against vancomycin-resistant Enterococcus faecalis NCTC 12201", "format": "functional", "how_it_was_run": "(§1)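 Broth microdilution per NCCLS guidelines. Doubling dilutions from 32-1 µg/mL in Mueller Hinton medium. Final inoculum 1-5 × 10^5 cfu/mL. Plates incubated overnight in ambient air at 35 °C. Linezolid and streptomycin run as controls.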"}, "Staphylococcus aureus [3]": {"tested_on": "Staphylococcus aureus", "assay": "In vitro minimum inhibitory concentration of compound against Methicillin-sensitive Staphylococcus aureus ATCC 29213", "format": "functional", "how_it_was_run": "as §1"}, "Enterococcus faecium": {"tested_on": "Enterococcus faecium", "assay": "In vitro minimum inhibitory concentration against vancomycin-resistant Enterococcus faecium NCTC 12202", "format": "functional", "how_it_was_run": "as §1"}, "[4]": {"tested_on": "Mycolicibacterium smegmatis", "assay": "In vitro minimum inhibitory concentration of compound against Mycobacterium smegmatis MTCC 006", "format": "functional"}, "Enterococcus faecalis [5]": {"tested_on": "Enterococcus faecalis", "assay": "In vitro minimum inhibitory concentration against Enterococcus faecalis ATCC 29212", "format": "functional", "how_it_was_run": "as §1"}, "Staphylococcus aureus [6]": {"tested_on": "Staphylococcus aureus", "assay": "In vitro minimum inhibitory concentration of compound against Staphylococcus aureus ATCC 49951 (Smith)", "format": "functional", "how_it_was_run": "as §1"}}}
{"smiles": "CC(=O)NC[C@H]1CN(c2ccc(/C=C(\\C#N)n3nc4ccccc4n3)c(F)c2)C(=O)O1", "values": [{"measurement": "MIC", "setting": "Staphylococcus aureus [1]", "value": 16, "unit": "µg/mL"}, {"measurement": "MIC", "setting": "Enterococcus faecalis [2]", "value": 32, "unit": "µg/mL"}, {"measurement": "MIC", "setting": "Staphylococcus aureus [3]", "value": 8, "unit": "µg/mL"}, {"measurement": "MIC", "setting": "Enterococcus faecium", "value": 32, "unit": "µg/mL"}, {"measurement": "MIC", "setting": "[4]", "value": "> 32", "unit": "µg/mL"}, {"measurement": "MIC", "setting": "Enterococcus faecalis [5]", "value": 32, "unit": "µg/mL"}, {"measurement": "MIC", "setting": "Staphylococcus aureus [6]", "value": 16, "unit": "µg/mL"}]}
{"smiles": "CC(=O)NC[C@H]1CN(c2ccc(/C=C(/C#N)n3nnc4ccccc43)cc2)C(=O)O1", "values": [{"measurement": "MIC", "setting": "Staphylococcus aureus [1]", "value": "> 32", "unit": "µg/mL"}, {"measurement": "MIC", "setting": "Enterococcus faecalis [2]", "value": "> 32", "unit": "µg/mL"}, {"measurement": "MIC", "setting": "Staphylococcus aureus [3]", "value": "> 32", "unit": "µg/mL"}, {"measurement": "MIC", "setting": "Enterococcus faecium", "value": "> 32", "unit": "µg/mL"}, {"measurement": "MIC", "setting": "[4]", "value": "> 32", "unit": "µg/mL"}, {"measurement": "MIC", "setting": "Enterococcus faecalis [5]", "value": "> 32", "unit": "µg/mL"}, {"measurement": "MIC", "setting": "Staphylococcus aureus [6]", "value": "> 32", "unit": "µg/mL"}]}
{"smiles": "CC(=O)NC[C@H]1CN(c2ccc(/C=C(\\C#N)c3nc4ccccc4n3C)cc2)C(=O)O1", "values": [{"measurement": "MIC", "setting": "Enterococcus faecalis [2]", "value": "> 32", "unit": "µg/mL"}, {"measurement": "MIC", "setting": "Staphylococcus aureus [3]", "value": "> 32", "unit": "µg/mL"}, {"measurement": "MIC", "setting": "Enterococcus faecium", "value": "> 32", "unit": "µg/mL"}, {"measurement": "MIC", "setting": "[4]", "value": "> 32", "unit": "µg/mL"}, {"measurement": "MIC", "setting": "Enterococcus faecalis [5]", "value": "> 32", "unit": "µg/mL"}, {"measurement": "MIC", "setting": "Staphylococcus aureus [6]", "value": "> 32", "unit": "µg/mL"}]}
{"smiles": "C/C(S)=N/C[C@H]1CN(c2ccc(/C=C(\\C#N)n3nc4ccccc4n3)cc2)C(=O)O1", "values": [{"measurement": "MIC", "setting": "Staphylococcus aureus [1]", "value": 2, "unit": "µg/mL"}, {"measurement": "MIC", "setting": "Enterococcus faecalis [2]", "value": 4, "unit": "µg/mL"}, {"measurement": "MIC", "setting": "Staphylococcus aureus [3]", "value": 2, "unit": "µg/mL"}, {"measurement": "MIC", "setting": "Enterococcus faecium", "value": 4, "unit": "µg/mL"}, {"measurement": "MIC", "setting": "[4]", "value": "> 32", "unit": "µg/mL"}, {"measurement": "MIC", "setting": "Enterococcus faecalis [5]", "value": 4, "unit": "µg/mL"}, {"measurement": "MIC", "setting": "Staphylococcus aureus [6]", "value": 2, "unit": "µg/mL"}]}
{"smiles": "CC(=O)NC[C@H]1CN(c2ccc(/C=C(\\C#N)n3cnc4ccccc43)cc2)C(=O)O1", "values": [{"measurement": "MIC", "setting": "Staphylococcus aureus [1]", "value": 16, "unit": "µg/mL"}, {"measurement": "MIC", "setting": "Enterococcus faecalis [2]", "value": 32, "unit": "µg/mL"}, {"measurement": "MIC", "setting": "Staphylococcus aureus [3]", "value": 16, "unit": "µg/mL"}, {"measurement": "MIC", "setting": "Enterococcus faecium", "value": 32, "unit": "µg/mL"}, {"measurement": "MIC", "setting": "[4]", "value": "> 32", "unit": "µg/mL"}, {"measurement": "MIC", "setting": "Enterococcus faecalis [5]", "value": 32, "unit": "µg/mL"}, {"measurement": "MIC", "setting": "Staphylococcus aureus [6]", "value": 16, "unit": "µg/mL"}]}
{"smiles": "CC(=O)NC[C@H]1CN(c2ccc(/C=C(\\C#N)n3nc4ccccc4n3)cc2)C(=O)O1", "values": [{"measurement": "MIC", "setting": "Staphylococcus aureus [1]", "value": 8, "unit": "µg/mL"}, {"measurement": "MIC", "setting": "Enterococcus faecalis [2]", "value": 8, "unit": "µg/mL"}, {"measurement": "MIC", "setting": "Staphylococcus aureus [3]", "value": 8, "unit": "µg/mL"}, {"measurement": "MIC", "setting": "Enterococcus faecium", "value": 8, "unit": "µg/mL"}, {"measurement": "MIC", "setting": "[4]", "value": "> 32", "unit": "µg/mL"}, {"measurement": "MIC", "setting": "Enterococcus faecalis [5]", "value": 8, "unit": "µg/mL"}, {"measurement": "MIC", "setting": "Staphylococcus aureus [6]", "value": 8, "unit": "µg/mL"}]}
{"smiles": "CC(=O)NC[C@H]1CN(c2ccc(/C=C(\\C#N)c3nc4ccccc4s3)cc2)C(=O)O1", "values": [{"measurement": "MIC", "setting": "Enterococcus faecalis [2]", "value": "> 32", "unit": "µg/mL"}, {"measurement": "MIC", "setting": "Staphylococcus aureus [3]", "value": "> 32", "unit": "µg/mL"}, {"measurement": "MIC", "setting": "Enterococcus faecium", "value": "> 32", "unit": "µg/mL"}, {"measurement": "MIC", "setting": "[4]", "value": "> 32", "unit": "µg/mL"}, {"measurement": "MIC", "setting": "Enterococcus faecalis [5]", "value": "> 32", "unit": "µg/mL"}, {"measurement": "MIC", "setting": "Staphylococcus aureus [6]", "value": "> 32", "unit": "µg/mL"}]}
{"smiles": "CC(=O)NC[C@H]1CN(c2ccc(/C=C(\\C#N)c3nc4ccccc4o3)cc2)C(=O)O1", "values": [{"measurement": "MIC", "setting": "Enterococcus faecalis [2]", "value": "> 32", "unit": "µg/mL"}, {"measurement": "MIC", "setting": "Staphylococcus aureus [3]", "value": "> 32", "unit": "µg/mL"}, {"measurement": "MIC", "setting": "Enterococcus faecium", "value": "> 32", "unit": "µg/mL"}, {"measurement": "MIC", "setting": "[4]", "value": "> 32", "unit": "µg/mL"}, {"measurement": "MIC", "setting": "Enterococcus faecalis [5]", "value": "> 32", "unit": "µg/mL"}, {"measurement": "MIC", "setting": "Staphylococcus aureus [6]", "value": "> 32", "unit": "µg/mL"}]}
{"smiles": "CC(=O)NC[C@H]1CN(c2ccc(/C=C(\\C#N)n3nnc4ccccc43)cc2)C(=O)O1", "values": [{"measurement": "MIC", "setting": "Staphylococcus aureus [1]", "value": 16, "unit": "µg/mL"}, {"measurement": "MIC", "setting": "Enterococcus faecalis [2]", "value": 32, "unit": "µg/mL"}, {"measurement": "MIC", "setting": "Staphylococcus aureus [3]", "value": 16, "unit": "µg/mL"}, {"measurement": "MIC", "setting": "Enterococcus faecium", "value": 32, "unit": "µg/mL"}, {"measurement": "MIC", "setting": "[4]", "value": "> 32", "unit": "µg/mL"}, {"measurement": "MIC", "setting": "Enterococcus faecalis [5]", "value": 32, "unit": "µg/mL"}, {"measurement": "MIC", "setting": "Staphylococcus aureus [6]", "value": 16, "unit": "µg/mL"}]}
{"smiles": "CC(=O)NC[C@H]1CN(c2ccc(/C=C(\\C#N)c3nc4ccccc4[nH]3)cc2)C(=O)O1", "values": [{"measurement": "MIC", "setting": "Enterococcus faecalis [2]", "value": "> 32", "unit": "µg/mL"}, {"measurement": "MIC", "setting": "Staphylococcus aureus [3]", "value": "> 32", "unit": "µg/mL"}, {"measurement": "MIC", "setting": "Enterococcus faecium", "value": "> 32", "unit": "µg/mL"}, {"measurement": "MIC", "setting": "[4]", "value": "> 32", "unit": "µg/mL"}, {"measurement": "MIC", "setting": "Enterococcus faecalis [5]", "value": "> 32", "unit": "µg/mL"}, {"measurement": "MIC", "setting": "Staphylococcus aureus [6]", "value": "> 32", "unit": "µg/mL"}]}
{"smiles": "CC(=O)NC[C@H]1CN(c2ccc(N3CCOCC3)c(F)c2)C(=O)O1", "note": "[LINEZOLID]", "values": [{"measurement": "MIC", "setting": "Enterococcus faecium", "value": 2, "unit": "µg/mL"}, {"measurement": "MIC", "setting": "[4]", "value": 2, "unit": "µg/mL"}]}
{"smiles": "CN[C@@H]1[C@H](O[C@H]2[C@H](O[C@H]3[C@H](O)[C@@H](O)[C@H](N=C(N)N)[C@@H](O)[C@@H]3N=C(N)N)O[C@@H](C)[C@]2(O)C=O)O[C@@H](CO)[C@H](O)[C@H]1O", "note": "[STREPTOMYCIN]", "values": [{"measurement": "MIC", "setting": "Staphylococcus aureus [1]", "value": "> 32", "unit": "µg/mL"}, {"measurement": "MIC", "setting": "Enterococcus faecalis [2]", "value": "> 32", "unit": "µg/mL"}, {"measurement": "MIC", "setting": "Staphylococcus aureus [3]", "value": 4, "unit": "µg/mL"}, {"measurement": "MIC", "setting": "Enterococcus faecium", "value": 32, "unit": "µg/mL"}, {"measurement": "MIC", "setting": "[4]", "value": 0.5, "unit": "µg/mL"}, {"measurement": "MIC", "setting": "Enterococcus faecalis [5]", "value": "> 32", "unit": "µg/mL"}, {"measurement": "MIC", "setting": "Staphylococcus aureus [6]", "value": 2, "unit": "µg/mL"}]}
